Assay results pooled from the literature.
Target: Cyclin-dependent kinase-like 5 (CDKL5, Homo sapiens, UniProt O76039)
One construct used (O76039 1-960): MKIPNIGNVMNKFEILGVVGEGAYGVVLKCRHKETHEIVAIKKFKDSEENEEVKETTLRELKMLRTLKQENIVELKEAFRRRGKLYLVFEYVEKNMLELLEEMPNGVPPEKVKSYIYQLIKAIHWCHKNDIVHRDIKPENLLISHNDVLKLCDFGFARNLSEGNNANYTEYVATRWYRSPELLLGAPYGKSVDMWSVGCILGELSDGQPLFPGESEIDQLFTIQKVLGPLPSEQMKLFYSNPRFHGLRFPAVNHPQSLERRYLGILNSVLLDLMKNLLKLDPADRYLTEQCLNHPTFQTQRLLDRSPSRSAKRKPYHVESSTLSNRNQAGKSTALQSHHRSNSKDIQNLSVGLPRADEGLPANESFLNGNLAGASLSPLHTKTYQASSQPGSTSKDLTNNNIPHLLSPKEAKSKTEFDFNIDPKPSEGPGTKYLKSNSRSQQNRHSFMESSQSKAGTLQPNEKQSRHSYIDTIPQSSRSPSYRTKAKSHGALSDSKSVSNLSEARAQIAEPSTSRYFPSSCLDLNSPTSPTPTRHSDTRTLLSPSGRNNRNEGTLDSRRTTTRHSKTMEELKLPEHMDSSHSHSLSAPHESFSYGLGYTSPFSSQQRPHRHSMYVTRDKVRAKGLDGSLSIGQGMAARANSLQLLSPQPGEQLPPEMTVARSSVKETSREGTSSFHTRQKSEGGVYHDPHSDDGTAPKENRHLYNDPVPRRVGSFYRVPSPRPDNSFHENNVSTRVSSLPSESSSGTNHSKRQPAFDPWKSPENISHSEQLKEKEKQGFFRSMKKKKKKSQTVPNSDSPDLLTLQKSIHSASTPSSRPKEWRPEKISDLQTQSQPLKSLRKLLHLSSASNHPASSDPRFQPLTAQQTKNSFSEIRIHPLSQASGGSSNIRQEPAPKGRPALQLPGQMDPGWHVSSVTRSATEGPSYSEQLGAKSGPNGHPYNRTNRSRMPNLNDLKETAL

`F[C@@H]1CCN(c2nccc(-c3cnn4ncccc34)n2)C1` has a remaining binding of 100% (binding; 1 µM).
For `CC(C)CC(=O)N1CCc2nc(-c3ccc(Br)cc3)nc(N(C)Cc3ccccc3)c2C1`, the remaining binding was 100% (cell-free assay, competition with immobilised ligand; 0.1 µM).
`O=C(NCC1CCOCC1)c1n[nH]cc1NC(=O)c1c(F)cccc1F` has a remaining binding of 30% (binding, competition with immobilised ligand; 1 µM).
`O=C(NCCCN1CCOCC1)c1ccc(Nc2nccc(-c3cc4ccccc4s3)n2)cc1` gave a remaining binding of 40% (binding, competition with immobilised ligand; 1 µM).
`c1cncc(-c2cccc(Nc3nccc(NC4CCCCC4)n3)c2)c1` gave a remaining binding of 38% (binding, competition with immobilised ligand; 10 µM).
The remaining binding of `COc1ccnn2ncc(-c3ccnc(N(C)C)n3)c12` is reported as 86% (binding; 1 µM).
With `O=C(c1ccc(Nc2ncc(Cl)c(-c3ccc(Cl)s3)n2)cc1)N1CCC(N2CCCC2)CC1` the remaining binding was 26% (binding, competition with immobilised ligand; 1 µM).
The remaining binding of `C[C@@H]1CCN(c2nccc(-c3cnn4ncccc34)n2)C1` is reported as 86% (binding; 1 µM).
For `O=C(NS(=O)(=O)c1ccc(NCC2CCOCC2)c([N+](=O)[O-])c1)c1ccc(N2CCN(Cc3ccc(C(F)(F)F)cc3-c3ccc(Cl)cc3)CC2)cc1Oc1cnc2[nH]ccc2c1`, the remaining binding was 74% (cell-free assay, competition with immobilised ligand; 1 µM).
`O=C(c1ccc(Nc2ncc(Cl)c(-c3cc4ccccc4s3)n2)cc1)N1CCC(N2CCCC2)CC1` gave a remaining binding of 32% (binding, competition with immobilised ligand; 1 µM).
`C[C@@H](c1ccc(-n2cnc3c(N)ncnc32)cc1)N1CCc2nn(C)c(Cc3ccccc3)c2C1=O` has a remaining binding of 71% (binding, competition with immobilised ligand; 0.1 µM).
`CN(C)c1nccc(-c2cnc3ncccn23)n1` has a remaining binding of 88% (binding; 1 µM).
For `CC1=C(C#N)C(c2ccc3c(c2)c(NC(=O)c2ccccc2C)nn3C)C(C#N)=C(C)N1`, the remaining binding was 79% (binding, competition with immobilised ligand; 1 µM).
`N[C@@H]1CCN(c2nccc(-c3cnn4ncccc34)n2)C1` gave a remaining binding of 100% (binding; 1 µM).
`CNC(=O)[C@@H]1CC[C@@H](n2c(-c3ccc4cnccc4c3)nc3ccc(C(=O)NCc4cccc(C(N)=O)c4)cc32)C1` gave a remaining binding of 100% (binding, competition with immobilised ligand; 1 µM).
`CS(=O)(=O)N1CCCC(NC(=O)[C@H](CCC2CCCCC2)NC(=O)c2ccc(CNc3ncnc4c3nnn4-c3ccccc3)cc2)C1` (stereo partly drawn) has a remaining binding of 100% (cell-free assay, competition with immobilised ligand; 0.1 µM).
With `COc1ncc2cc3ccccc3nc2c1C#N` the remaining binding was 90% (binding, competition with immobilised ligand; 5 µM).
`CCS(=O)(=O)c1cc2cc(C[C@](O)(CC(C)(C)c3ccc(F)cc3C(N)=O)C(F)(F)F)[nH]c2cn1` gave a remaining binding of 100% (cell-free assay, competition with immobilised ligand; 1 µM).
`CN(c1nccc(-c2cnn3ncccc23)n1)C1CC1` gave a remaining binding of 100% (binding; 1 µM).
`C[C@H](c1ccc(F)cc1)N(Cc1cccc(C(=O)O)c1)C(=O)c1cnc2ccccc2c1` has a remaining binding of 100% (binding, competition with immobilised ligand; 1 µM).
For `CCN1CCN(Cc2ccc(C(=O)Nc3ccc(C)c(Oc4ccc5c(c4)CC(=O)N5)c3)cc2C(F)(F)F)CC1`, the remaining binding was 100% (binding, competition with immobilised ligand; 1 µM).
